According to ChEMBL document CHEMBL4052595, “Application of Residual Dipolar Couplings and Selective Quantitative NOE to Establish the Structures of Tetranortriterpenoids from Xylocarpus rumphii” (J Nat Prod, 2017):
Calls of active or inactive are those of the source.

Experiments:
Type in all cases: functional, cell-based
BT-549 = experiment: Growth inhibition of human BT549 cells at 10^-5 M incubated for 48 hrs by sulforhodamine B assay
In short: (§1)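 Run in the NCI59 one-dose cell-line screen, with each compound tested at a single concentration of 1 × 10−5 M.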

T47D = experiment: Growth inhibition of human T47D cells at 10^-5 M incubated for 48 hrs by sulforhodamine B assay
In short: (§2)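 Tested at a single concentration of 1 × 10−5 M as part of the NCI59 cell-line one-dose screen.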

Hs-578T = experiment: Growth inhibition of human Hs 578T cells at 10^-5 M incubated for 48 hrs by sulforhodamine B assay; in short: as §1
MCF7 = experiment: Growth inhibition of human MCF7 cells at 10^-5 M incubated for 48 hrs by sulforhodamine B assay; in short: as §1
MDA-MB-231 = experiment: Growth inhibition of human MDA-MB-231 cells at 10^-5 M incubated for 48 hrs by sulforhodamine B assay; in short: as §1
DU-145 = experiment: Growth inhibition of human DU145 cells at 10^-5 M incubated for 48 hrs by sulforhodamine B assay; in short: as §1
UO-31 = experiment: Growth inhibition of human UO31 cells at 10^-5 M incubated for 48 hrs by sulforhodamine B assay; in short: as §2
PC-3 = experiment: Growth inhibition of human PC3 cells at 10^-5 M incubated for 48 hrs by sulforhodamine B assay; in short: as §1
SN12C = experiment: Growth inhibition of human SN12C cells at 10^-5 M incubated for 48 hrs by sulforhodamine B assay; in short: as §1
TK-10 = experiment: Growth inhibition of human TK10 cells at 10^-5 M incubated for 48 hrs by sulforhodamine B assay; in short: as §2
RXF 393 = experiment: Growth inhibition of human RXF393 cells at 10^-5 M incubated for 48 hrs by sulforhodamine B assay; in short: as §1
ACHN = experiment: Growth inhibition of human ACHN cells at 10^-5 M incubated for 48 hrs by sulforhodamine B assay; in short: as §1
CAKI-1 = experiment: Growth inhibition of human Caki1 cells at 10^-5 M incubated for 48 hrs by sulforhodamine B assay; in short: as §1
A498 = experiment: Growth inhibition of human A498 cells at 10^-5 M incubated for 48 hrs by sulforhodamine B assay; in short: as §1
786-0 = experiment: Growth inhibition of human 786-0 cells at 10^-5 M incubated for 48 hrs by sulforhodamine B assay; in short: as §1
NCI/ADR-RES = experiment: Growth inhibition of human NCI/ADR-RES cells at 10^-5 M incubated for 48 hrs by sulforhodamine B assay; in short: as §1
SK-OV-3 = experiment: Growth inhibition of human SKOV3 cells at 10^-5 M incubated for 48 hrs by sulforhodamine B assay; in short: as §1
OVCAR-8 = experiment: Growth inhibition of human OVCAR8 cells at 10^-5 M incubated for 48 hrs by sulforhodamine B assay; in short: as §1
OVCAR-4 = experiment: Growth inhibition of human OVCAR4 cells at 10^-5 M incubated for 48 hrs by sulforhodamine B assay; in short: as §1
OVCAR-5 = experiment: Growth inhibition of human OVCAR5 cells at 10^-5 M incubated for 48 hrs by sulforhodamine B assay; in short: as §1
IGROV-1 = experiment: Growth inhibition of human IGROV1 cells at 10^-5 M incubated for 48 hrs by sulforhodamine B assay; in short: as §1
OVCAR-3 = experiment: Growth inhibition of human OVCAR3 cells at 10^-5 M incubated for 48 hrs by sulforhodamine B assay; in short: as §1
UACC-62 = experiment: Growth inhibition of human UACC62 cells at 10^-5 M incubated for 48 hrs by sulforhodamine B assay; in short: as §2
SK-MEL-5 = experiment: Growth inhibition of human SK-MEL-5 cells at 10^-5 M incubated for 48 hrs by sulforhodamine B assay; in short: as §1
UACC-257 = experiment: Growth inhibition of human UACC257 cells at 10^-5 M incubated for 48 hrs by sulforhodamine B assay; in short: as §2
SK-MEL-28 = experiment: Growth inhibition of human SK-MEL-28 cells at 10^-5 M incubated for 48 hrs by sulforhodamine B assay; in short: as §1
MDA-MB-435 = experiment: Growth inhibition of human MDA-MB-435 cells at 10^-5 M incubated for 48 hrs by sulforhodamine B assay; in short: as §1
SK-MEL-2 = experiment: Growth inhibition of human SK-MEL-2 cells at 10^-5 M incubated for 48 hrs by sulforhodamine B assay; in short: as §1
M14 = experiment: Growth inhibition of human M14 cells at 10^-5 M incubated for 48 hrs by sulforhodamine B assay; in short: as §1
U-251 = experiment: Growth inhibition of human U251 cells at 10^-5 M incubated for 48 hrs by sulforhodamine B assay; in short: as §2
LOX IMVI = experiment: Growth inhibition of human LOXIMVI cells at 10^-5 M incubated for 48 hrs by sulforhodamine B assay; in short: as §1
SNB-19 = experiment: Growth inhibition of human SNB19 cells at 10^-5 M incubated for 48 hrs by sulforhodamine B assay; in short: as §1
SNB-75 = experiment: Growth inhibition of human SNB75 cells at 10^-5 M incubated for 48 hrs by sulforhodamine B assay; in short: as §1
SF-539 = experiment: Growth inhibition of human SF539 cells at 10^-5 M incubated for 48 hrs by sulforhodamine B assay; in short: as §1
SF-268 = experiment: Growth inhibition of human SF268 cells at 10^-5 M incubated for 48 hrs by sulforhodamine B assay; in short: as §1
SF-295 = experiment: Growth inhibition of human SF295 cells at 10^-5 M incubated for 48 hrs by sulforhodamine B assay; in short: as §1
SW-620 = experiment: Growth inhibition of human SW620 cells at 10^-5 M incubated for 48 hrs by sulforhodamine B assay; in short: as §2
HT-29 = experiment: Growth inhibition of human HT-29 cells at 10^-5 M incubated for 48 hrs by sulforhodamine B assay; in short: as §1
KM12 = experiment: Growth inhibition of human KM12 cells at 10^-5 M incubated for 48 hrs by sulforhodamine B assay; in short: as §1
HCT-116 = experiment: Growth inhibition of human HCT116 cells at 10^-5 M incubated for 48 hrs by sulforhodamine B assay; in short: as §1
HCT-15 = experiment: Growth inhibition of human HCT15 cells at 10^-5 M incubated for 48 hrs by sulforhodamine B assay; in short: as §1
HCC 2998 = experiment: Growth inhibition of human HCC2998 cells at 10^-5 M incubated for 48 hrs by sulforhodamine B assay; in short: as §1
NCI-H522 = experiment: Growth inhibition of human NCI-H522 cells at 10^-5 M incubated for 48 hrs by sulforhodamine B assay; in short: as §1
COLO 205 = experiment: Growth inhibition of human COLO205 cells at 10^-5 M incubated for 48 hrs by sulforhodamine B assay; in short: as §1
NCI-H460 = experiment: Growth inhibition of human NCI-H460 cells at 10^-5 M incubated for 48 hrs by sulforhodamine B assay; in short: as §1
NCI-H23 = experiment: Growth inhibition of human NCI-H23 cells at 10^-5 M incubated for 48 hrs by sulforhodamine B assay; in short: as §1
NCI-H322M = experiment: Growth inhibition of human NCI-H322M cells at 10^-5 M incubated for 48 hrs by sulforhodamine B assay; in short: as §1
NCI-H226 = experiment: Growth inhibition of human NCI-H226 cells at 10^-5 M incubated for 48 hrs by sulforhodamine B assay; in short: as §1
HOP-62 = experiment: Growth inhibition of human HOP62 cells at 10^-5 M incubated for 48 hrs by sulforhodamine B assay; in short: as §1
HOP-92 = experiment: Growth inhibition of human HOP92 cells at 10^-5 M incubated for 48 hrs by sulforhodamine B assay; in short: as §1
A549 = experiment: Growth inhibition of human A549/ATCC cells at 10^-5 M incubated for 48 hrs by sulforhodamine B assay; in short: as §1
EKVX = experiment: Growth inhibition of human EKVX cells at 10^-5 M incubated for 48 hrs by sulforhodamine B assay; in short: as §1
SR = experiment: Growth inhibition of human SR cells at 10^-5 M incubated for 48 hrs by sulforhodamine B assay; in short: as §1
MOLT-4 = experiment: Growth inhibition of human MOLT4 cells at 10^-5 M incubated for 48 hrs by sulforhodamine B assay; in short: as §1
RPMI-8226 = experiment: Growth inhibition of human RPMI8226 cells at 10^-5 M incubated for 48 hrs by sulforhodamine B assay; in short: as §1
K562 = experiment: Growth inhibition of human K562 cells at 10^-5 M incubated for 48 hrs by sulforhodamine B assay; in short: as §1
CCRF-CEM = experiment: Growth inhibition of human CCRF-CEM cells at 10^-5 M incubated for 48 hrs by sulforhodamine B assay; in short: as §1
HL-60(TB) = experiment: Growth inhibition of human HL-60(TB) cells at 10^-5 M incubated for 48 hrs by sulforhodamine B assay
In short: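 Run in the NCI59 cell-line one-dose screen, with each compound tested at a single concentration of 1 × 10−5 M.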

Measured: growth inhibition (GI)

CC[C@H](C)C(=O)O[C@@H]1[C@@H]2[C@@H](OC(=O)C(C)C)[C@@]34O[C@]2(O)[C@@](C)([C@@H](CC(=O)OC)C1(C)C)[C@H]3CC[C@]1(C)C4=CC(=O)O[C@H]1c1ccoc1
inactive: all assays above
